Measurements from ChEMBL document CHEMBL1806446, “Synthesis and evaluation of hermitamides A and B as human voltage-gated sodium channel blockers” (Bioorg Med Chem, 2011).

Assays:
Rattus norvegicus = species on record: Rattus norvegicus; assay: Displacement of [3H]batrachotoxin from neurotoxin site 2 of voltage-gated sodium channel in rat forebrain tissue at 10 uM after 60 mins
How it was run: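 Rat forebrain membranes (10 mg tissue/well) incubated with [3H]-BTX (30–60 Ci/mmol) in 50 mM HEPES pH 7.4 with 130 mM choline chloride, 37 °C, 60 min; test at 10 μM. Stopped by rapid vacuum filtration onto glass fiber filters; bound radioactivity counted against control and expressed as percent displacement. Aconitine (1 μM) positive control.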

[1] = molecular target: Sodium channel protein type 2 subunit alpha (Homo sapiens) (UniProt Q99250); assay: Inhibition of human voltage-gated sodium channel 1.2 expressed in human HEK293 cells at 10 uM by […]; type: cell-based
How it was run: (§1)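 HEK293 cells stably expressing hNav1.2, grown in DMEM/F12 with 10% FBS and G418 at 37 °C. Whole-cell patch clamp at 20–22 °C with ≥75% series resistance compensation. Currents evoked by a 25 ms step from –60 to +10 mV every 15 s. Compound was diluted from DMSO stock into perfusion, ≤0.1% DMSO final, applied after a 3 min control until steady state. Reported as percent block, mean ± SEM.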

[2] = molecular target: Sodium channel protein type 2 subunit alpha (Homo sapiens) (UniProt Q99250); assay: Inhibition of human voltage-gated sodium channel 1.2 expressed in HEK293 cells at 1 uM by […]; type: cell-based; how it was run: as §1
[3] = molecular target: Sodium channel protein type 2 subunit alpha (Homo sapiens) (UniProt Q99250); assay: Inhibition of human voltage-gated sodium channel 1.2 expressed in HEK293 cells at 100 nM by […]; type: cell-based; how it was run: as §1

Sodium channel protein type 2 subunit alpha (Homo sapiens), sequence (Q99250 whole entry, looked up, the tested form may be a part): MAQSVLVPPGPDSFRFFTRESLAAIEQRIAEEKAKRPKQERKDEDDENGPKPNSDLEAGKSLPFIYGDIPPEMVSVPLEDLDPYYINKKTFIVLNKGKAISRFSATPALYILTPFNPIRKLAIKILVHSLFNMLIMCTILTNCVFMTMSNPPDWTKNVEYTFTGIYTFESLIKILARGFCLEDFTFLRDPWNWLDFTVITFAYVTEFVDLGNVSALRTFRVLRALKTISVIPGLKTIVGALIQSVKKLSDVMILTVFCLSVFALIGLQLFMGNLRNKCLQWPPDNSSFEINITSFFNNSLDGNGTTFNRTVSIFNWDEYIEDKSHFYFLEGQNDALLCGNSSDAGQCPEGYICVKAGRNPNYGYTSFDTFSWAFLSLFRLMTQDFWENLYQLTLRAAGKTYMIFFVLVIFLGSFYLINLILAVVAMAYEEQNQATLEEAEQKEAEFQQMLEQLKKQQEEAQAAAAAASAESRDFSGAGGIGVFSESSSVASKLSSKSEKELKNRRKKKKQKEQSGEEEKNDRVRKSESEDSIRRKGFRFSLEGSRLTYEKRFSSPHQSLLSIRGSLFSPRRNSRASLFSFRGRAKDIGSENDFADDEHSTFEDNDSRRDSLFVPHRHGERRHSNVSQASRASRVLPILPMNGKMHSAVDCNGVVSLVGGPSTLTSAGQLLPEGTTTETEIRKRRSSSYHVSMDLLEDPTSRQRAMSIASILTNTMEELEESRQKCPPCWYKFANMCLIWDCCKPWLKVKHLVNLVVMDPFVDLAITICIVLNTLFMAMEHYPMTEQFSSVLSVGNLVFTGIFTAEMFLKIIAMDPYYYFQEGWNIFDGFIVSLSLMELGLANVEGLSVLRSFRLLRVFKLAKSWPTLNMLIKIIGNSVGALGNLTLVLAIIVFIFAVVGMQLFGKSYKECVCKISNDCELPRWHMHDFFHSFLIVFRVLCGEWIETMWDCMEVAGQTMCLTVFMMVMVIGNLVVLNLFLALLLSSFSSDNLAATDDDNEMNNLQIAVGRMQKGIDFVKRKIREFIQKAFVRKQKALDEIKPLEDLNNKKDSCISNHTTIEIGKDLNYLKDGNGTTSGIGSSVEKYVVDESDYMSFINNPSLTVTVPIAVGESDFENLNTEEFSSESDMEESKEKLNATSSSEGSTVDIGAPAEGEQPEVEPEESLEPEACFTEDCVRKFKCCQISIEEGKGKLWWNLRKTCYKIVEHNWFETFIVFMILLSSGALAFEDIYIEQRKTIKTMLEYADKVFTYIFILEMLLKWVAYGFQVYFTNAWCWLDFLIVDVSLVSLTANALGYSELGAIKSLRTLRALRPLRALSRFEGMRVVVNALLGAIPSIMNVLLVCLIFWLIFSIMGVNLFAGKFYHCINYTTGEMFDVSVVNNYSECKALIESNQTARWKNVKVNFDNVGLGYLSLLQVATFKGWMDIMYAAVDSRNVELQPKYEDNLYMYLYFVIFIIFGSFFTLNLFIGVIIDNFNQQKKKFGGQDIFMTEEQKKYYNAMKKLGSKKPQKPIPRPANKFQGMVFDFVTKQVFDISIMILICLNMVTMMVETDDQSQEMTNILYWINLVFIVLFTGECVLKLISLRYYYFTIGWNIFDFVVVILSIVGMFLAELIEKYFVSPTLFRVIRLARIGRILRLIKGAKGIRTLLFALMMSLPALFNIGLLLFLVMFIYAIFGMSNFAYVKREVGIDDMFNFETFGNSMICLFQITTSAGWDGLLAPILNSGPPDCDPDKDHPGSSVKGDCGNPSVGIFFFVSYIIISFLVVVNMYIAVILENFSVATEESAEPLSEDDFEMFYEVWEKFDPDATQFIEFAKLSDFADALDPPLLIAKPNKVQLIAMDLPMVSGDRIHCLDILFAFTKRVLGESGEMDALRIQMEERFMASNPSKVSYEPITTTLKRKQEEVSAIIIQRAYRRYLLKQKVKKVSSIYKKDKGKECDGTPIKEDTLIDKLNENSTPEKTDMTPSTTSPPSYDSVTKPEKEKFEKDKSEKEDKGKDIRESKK

Compound | Activity (Rattus norvegicus) [%] | inhibition [1] [%] | inhibition [2] [%] | inhibition [3] [%]
CCCCCCCC(C/C=C/CCC(=O)NCCc1c[nH]c2ccccc12)OC (racemic) | 36 | 100 | 88.4 | 24.3
CCCCCCC[C@H](C/C=C/CCC(=O)O)OC | 11.9 |  |  | 
CCCCCCCC(C/C=C/CCC(=O)NCCc1ccccc1)OC (racemic) | 15.7 | 90.2 | 49.7 | < 10
CCCCCCC[C@@H](C/C=C/CCC(=O)NCCc1ccccc1)OC | 15.9 | 94.4 | 74.4 | 15.5
CCCCCCCC(C/C=C/CCC(=O)O)OC (racemic) | 7.35 |  |  | 
CCCCCCC[C@@H](C/C=C/CCC(=O)O)OC | 7.77 |  |  | 
CCCCCCC[C@H](C/C=C/CCC(=O)NCCc1ccccc1)OC | 13.8 |  | 58.7 | < 10
CCCCCCC[C@@H](C/C=C/CCC(=O)NCCc1c[nH]c2ccccc12)OC | 29 | 100 | 87.8 | 17.2
O=C1NC(=O)C(c2ccccc2)(c2ccccc2)N1 | 19.8 | 10 | < 10 | 
CCCCCCC[C@H](C/C=C/CCC(=O)NCCc1c[nH]c2ccccc12)OC | 20.3 |  | 80.7 | 28.8
